Consider one molecule from ChEMBL document CHEMBL1932969, “Acyl derivatives of boswellic acids as inhibitors of NF-κB and STATs” (Bioorg Med Chem Lett, 2012).

For assay [1], the target named is T1, Signal transducer and activator of transcription 5A (Homo sapiens) (UniProt P42229).
T1 sequence (whole entry): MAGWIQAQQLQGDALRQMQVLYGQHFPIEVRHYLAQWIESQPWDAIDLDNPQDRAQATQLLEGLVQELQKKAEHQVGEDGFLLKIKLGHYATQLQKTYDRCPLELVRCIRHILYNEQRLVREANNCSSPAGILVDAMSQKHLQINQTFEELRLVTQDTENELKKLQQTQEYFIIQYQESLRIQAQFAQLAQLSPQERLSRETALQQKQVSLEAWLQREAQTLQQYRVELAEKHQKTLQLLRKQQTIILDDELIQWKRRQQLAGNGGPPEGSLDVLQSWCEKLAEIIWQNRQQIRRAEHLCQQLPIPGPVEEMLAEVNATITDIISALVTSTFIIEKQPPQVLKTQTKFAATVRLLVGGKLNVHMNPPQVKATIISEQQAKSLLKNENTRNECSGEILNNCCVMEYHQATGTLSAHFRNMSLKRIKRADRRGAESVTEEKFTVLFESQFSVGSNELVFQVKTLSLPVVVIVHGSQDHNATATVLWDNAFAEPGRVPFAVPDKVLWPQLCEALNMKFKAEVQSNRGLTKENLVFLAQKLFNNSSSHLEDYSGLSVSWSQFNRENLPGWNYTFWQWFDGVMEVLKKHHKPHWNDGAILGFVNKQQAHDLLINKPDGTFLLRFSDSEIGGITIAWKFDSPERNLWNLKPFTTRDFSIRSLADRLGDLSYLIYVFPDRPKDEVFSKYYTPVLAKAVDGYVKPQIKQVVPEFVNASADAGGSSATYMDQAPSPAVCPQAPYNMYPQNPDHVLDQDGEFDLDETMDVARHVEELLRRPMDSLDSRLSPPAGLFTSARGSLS
Kind of assay: Inhibition of STAT5 protein expression in p53-deficient human HL60 cells at 20 to 50 uM after 6 hrs by Western blot analysis. The format is cell-based. Particulars: HL-60.

The subject of another assay is SW-620. Put plainly: Anticancer activity against human SW620 cells assessed as growth inhibition at 50 uM after 48 hrs by SRB assay. As to conditions: SW-620, 48 h, read-out: GI. In kind it is functional. In outline: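 Cells exposed to test compounds at 50 µM for 48 h. Read-out is percent growth inhibition, with SEM given. 5-Fluorouracil and adriamycin serve as reference agents.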
On the technique in general: Sulforhodamine B stains cellular protein and so reports cell mass.

The nature of assay [2]: Cytotoxicity against human HGF cells after 48 hrs by MTT assay. In kind it is cell-based. An outline of the steps: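 Cell proliferation measured by MTT. Cells are incubated with each analog for 48 h at the indicated concentrations, then MTT reduction is read as an index of viability. OD of the untreated control is taken as 100% viability, and IC50 is derived from this.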
(In general: Tetrazolium dyes change colour on reduction, which living cells bring about.)

The test system of assay [3] is HL-60. Kind of assay: Induction of apoptosis in p53-deficient human HL60 cells at 50 uM after 6 hrs by FITC-conjugated annexinV/PI-based flow cytometric analysis. The format is functional. In outline: (§1)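 HL-60 cells incubated with each analog at 50 µM for 6 h, stained with annexin V-FITC/propidium iodide and analysed by flow cytometry. Lower right quadrant is apoptotic, upper right post-apoptotic, upper left necrotic. Three experiments, with representative dot plots shown.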
A general note: A flow cytometer gives signals particle by particle.

Assay [4] deals with Signal transducer and activator of transcription 3 (Homo sapiens) (UniProt P40763). Kind of assay: Inhibition of STAT3 Thr705 phosphorylation in p53-deficient human HL60 cells at 20 to 50 uM after 6 hrs by Western blot analysis. The format is cell-based. As to conditions: HL-60.
In assay [5] the test system is HL-60. Kind of assay: Inhibition of NF-kappaB p50 subunit protein expression in p53-deficient human HL60 cells at 50 uM after 6 hrs by Western blot analysis. In kind it is cell-based. An outline of the steps:
(§2)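 HL-60 cells treated with or without compound (20 and 50 µM) for 6 h. Total cell lysates (70 µg protein) are run on 10% SDS–PAGE and immunoblotted for NF-κB p50 and p65.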

Assay [6] concerns the target Transcription factor p65 (Homo sapiens) (UniProt Q04206). Put plainly: Inhibition of NF-kappaB p65 subunit protein expression in p53-deficient human HL60 cells at 50 uM after 6 hrs by Western blot analysis. The format is cell-based. Particulars: HL-60. An outline of the steps:
as §2

The subject of assay [7] is HL-60. Put plainly: Induction of apoptosis in p53-deficient human HL60 cells assessed as post-apoptotic cells at 50 uM after 6 hrs by FITC-conjugated annexinV/PI-based flow cytometric analysis (reference value: 1 %). In kind it is functional. In outline:
as §1

Assay [8] has as its target T2, Signal transducer and activator of transcription 6 (Homo sapiens) (UniProt P42226).
T2 sequence (whole entry): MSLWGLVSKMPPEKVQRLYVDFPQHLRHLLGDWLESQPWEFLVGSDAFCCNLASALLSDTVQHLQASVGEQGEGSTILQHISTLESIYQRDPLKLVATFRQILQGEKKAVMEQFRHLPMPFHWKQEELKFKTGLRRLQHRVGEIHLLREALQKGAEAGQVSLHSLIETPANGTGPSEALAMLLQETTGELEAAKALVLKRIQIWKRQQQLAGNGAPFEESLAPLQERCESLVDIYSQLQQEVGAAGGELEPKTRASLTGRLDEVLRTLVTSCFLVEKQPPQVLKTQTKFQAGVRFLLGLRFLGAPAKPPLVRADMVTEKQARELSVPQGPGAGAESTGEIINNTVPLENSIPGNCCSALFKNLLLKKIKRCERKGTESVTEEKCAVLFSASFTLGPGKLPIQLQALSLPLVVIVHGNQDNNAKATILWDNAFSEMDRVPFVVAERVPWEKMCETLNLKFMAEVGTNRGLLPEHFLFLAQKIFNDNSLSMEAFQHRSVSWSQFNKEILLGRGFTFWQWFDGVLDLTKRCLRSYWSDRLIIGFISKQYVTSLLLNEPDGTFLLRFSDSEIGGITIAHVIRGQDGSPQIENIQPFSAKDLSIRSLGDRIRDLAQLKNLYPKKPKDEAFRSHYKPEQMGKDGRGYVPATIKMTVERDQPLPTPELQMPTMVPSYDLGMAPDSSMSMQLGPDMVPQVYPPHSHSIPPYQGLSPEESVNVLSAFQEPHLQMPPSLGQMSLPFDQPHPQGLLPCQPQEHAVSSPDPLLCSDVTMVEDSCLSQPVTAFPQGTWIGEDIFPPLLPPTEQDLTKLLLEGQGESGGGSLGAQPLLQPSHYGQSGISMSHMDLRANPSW
Put plainly: Inhibition of STAT6 Tyr641 phosphorylation in p53-deficient human HL60 cells at 20 to 50 uM after 6 hrs by Western blot analysis. The format is cell-based. As to conditions: HL-60.

For assay [9], the system named is HL-60. Put plainly: Induction of apoptosis in p53-deficient human HL60 cells assessed as apoptotic cells at 50 uM after 6 hrs by FITC-conjugated annexinV/PI-based flow cytometric analysis (reference value: 5 %). In kind it is functional. In outline:
as §1

Assay [10] deals with Transcription factor p65 (Homo sapiens) (UniProt Q04206). Kind of assay: Inhibition of NF-kappaB p65 subunit protein expression in p53-deficient human HL60 cells at 20 uM after 6 hrs by Western blot analysis. Particulars: HL-60. The format is cell-based. An outline of the steps: as §2

Activity calls are given as the source filed them. The rule behind the calls is not given here.

Sequence of Transcription factor p65 (Homo sapiens) (Q04206 whole entry): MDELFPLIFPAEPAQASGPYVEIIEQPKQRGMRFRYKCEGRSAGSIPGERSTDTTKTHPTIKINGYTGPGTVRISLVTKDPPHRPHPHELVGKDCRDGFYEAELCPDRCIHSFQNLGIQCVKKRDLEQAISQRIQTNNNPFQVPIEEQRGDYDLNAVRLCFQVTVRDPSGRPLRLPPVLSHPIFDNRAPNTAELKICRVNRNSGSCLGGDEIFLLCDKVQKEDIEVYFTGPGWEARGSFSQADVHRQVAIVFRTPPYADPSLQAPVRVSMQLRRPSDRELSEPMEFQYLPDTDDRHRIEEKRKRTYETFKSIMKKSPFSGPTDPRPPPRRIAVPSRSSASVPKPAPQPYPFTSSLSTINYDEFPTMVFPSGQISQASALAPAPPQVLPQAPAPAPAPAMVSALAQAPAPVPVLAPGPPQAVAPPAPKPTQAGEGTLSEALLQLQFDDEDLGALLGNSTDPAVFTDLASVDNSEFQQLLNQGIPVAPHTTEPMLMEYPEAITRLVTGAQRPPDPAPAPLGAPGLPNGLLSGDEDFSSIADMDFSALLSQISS
Sequence of Signal transducer and activator of transcription 3 (Homo sapiens) (P40763 whole entry): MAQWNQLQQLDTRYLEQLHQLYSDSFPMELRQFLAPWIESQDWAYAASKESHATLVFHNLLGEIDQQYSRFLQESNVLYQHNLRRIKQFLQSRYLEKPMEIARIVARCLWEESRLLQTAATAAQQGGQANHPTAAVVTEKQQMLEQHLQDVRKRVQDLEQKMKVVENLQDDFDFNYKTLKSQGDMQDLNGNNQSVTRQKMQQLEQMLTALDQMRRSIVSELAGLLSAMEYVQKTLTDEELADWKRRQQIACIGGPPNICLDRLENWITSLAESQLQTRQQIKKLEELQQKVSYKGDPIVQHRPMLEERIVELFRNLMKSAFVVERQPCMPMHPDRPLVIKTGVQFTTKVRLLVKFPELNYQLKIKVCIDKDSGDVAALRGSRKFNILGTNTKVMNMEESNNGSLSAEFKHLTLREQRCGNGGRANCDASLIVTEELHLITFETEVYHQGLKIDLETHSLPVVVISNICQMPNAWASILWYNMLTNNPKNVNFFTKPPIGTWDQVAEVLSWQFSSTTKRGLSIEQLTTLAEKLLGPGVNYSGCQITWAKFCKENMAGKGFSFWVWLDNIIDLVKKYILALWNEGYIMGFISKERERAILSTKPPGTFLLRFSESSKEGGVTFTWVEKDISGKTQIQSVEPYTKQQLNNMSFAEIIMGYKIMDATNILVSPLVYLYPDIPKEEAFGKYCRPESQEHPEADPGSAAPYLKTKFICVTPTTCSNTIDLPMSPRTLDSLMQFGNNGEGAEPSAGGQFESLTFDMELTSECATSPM

In general, inhibition refers to the change of the read-out against control, counted positive when it falls. As a reminder, the IC50 is the midpoint of a concentration-inhibition curve. A low value points to greater potency in that assay. Turning to `CCCC(=O)O[C@@H]1CC[C@@]2(C)[C@@H](CC[C@]3(C)[C@@H]2C(=O)C=C2[C@@H]4[C@@H](C)[C@H](C)CC[C@]4(C)CC[C@]23C)[C@@]1(C)C(=O)O`, the inhibition entry (in assay [1]; in assay [4]; in the assay with HL-60 [5]; in [8]) was “Active” throughout. For the same molecule, the inhibition of growth at 50 µM in the assay on SW-620 amounted to 97%. In addition, in assay [2], the IC50 is 80 µM. Moreover, the Activity with HL-60 [3] is 80%; in the assay with HL-60 [7], 48%; in the assay on HL-60 [9], 32%. The inhibition in [6] and in assay [10] was 90% in each case.
